Results: ChEMBL document CHEMBL2062417, “Biotinylated quercetin as an intrinsic photoaffinity proteomics probe for the identification of quercetin target proteins” (Bioorg Med Chem, 2011)
Calls of active or inactive are those of the source. The calls are words filed in the database; no cut-off is given here.

Assays:
[1] = biological target: T1, Splicing factor 3B subunit 3 (Homo sapiens) (UniProt Q15393); experiment: Binding affinity to SF3B3 in human Jurkat cells at 150 uM followed by UV irradiation for 30 mins with Wood's glass filtered medium pressure mercury arc light prior to cell lysis measured after denaturing wash by SDS-PAGE based pull down assay
T1 sequence (whole entry): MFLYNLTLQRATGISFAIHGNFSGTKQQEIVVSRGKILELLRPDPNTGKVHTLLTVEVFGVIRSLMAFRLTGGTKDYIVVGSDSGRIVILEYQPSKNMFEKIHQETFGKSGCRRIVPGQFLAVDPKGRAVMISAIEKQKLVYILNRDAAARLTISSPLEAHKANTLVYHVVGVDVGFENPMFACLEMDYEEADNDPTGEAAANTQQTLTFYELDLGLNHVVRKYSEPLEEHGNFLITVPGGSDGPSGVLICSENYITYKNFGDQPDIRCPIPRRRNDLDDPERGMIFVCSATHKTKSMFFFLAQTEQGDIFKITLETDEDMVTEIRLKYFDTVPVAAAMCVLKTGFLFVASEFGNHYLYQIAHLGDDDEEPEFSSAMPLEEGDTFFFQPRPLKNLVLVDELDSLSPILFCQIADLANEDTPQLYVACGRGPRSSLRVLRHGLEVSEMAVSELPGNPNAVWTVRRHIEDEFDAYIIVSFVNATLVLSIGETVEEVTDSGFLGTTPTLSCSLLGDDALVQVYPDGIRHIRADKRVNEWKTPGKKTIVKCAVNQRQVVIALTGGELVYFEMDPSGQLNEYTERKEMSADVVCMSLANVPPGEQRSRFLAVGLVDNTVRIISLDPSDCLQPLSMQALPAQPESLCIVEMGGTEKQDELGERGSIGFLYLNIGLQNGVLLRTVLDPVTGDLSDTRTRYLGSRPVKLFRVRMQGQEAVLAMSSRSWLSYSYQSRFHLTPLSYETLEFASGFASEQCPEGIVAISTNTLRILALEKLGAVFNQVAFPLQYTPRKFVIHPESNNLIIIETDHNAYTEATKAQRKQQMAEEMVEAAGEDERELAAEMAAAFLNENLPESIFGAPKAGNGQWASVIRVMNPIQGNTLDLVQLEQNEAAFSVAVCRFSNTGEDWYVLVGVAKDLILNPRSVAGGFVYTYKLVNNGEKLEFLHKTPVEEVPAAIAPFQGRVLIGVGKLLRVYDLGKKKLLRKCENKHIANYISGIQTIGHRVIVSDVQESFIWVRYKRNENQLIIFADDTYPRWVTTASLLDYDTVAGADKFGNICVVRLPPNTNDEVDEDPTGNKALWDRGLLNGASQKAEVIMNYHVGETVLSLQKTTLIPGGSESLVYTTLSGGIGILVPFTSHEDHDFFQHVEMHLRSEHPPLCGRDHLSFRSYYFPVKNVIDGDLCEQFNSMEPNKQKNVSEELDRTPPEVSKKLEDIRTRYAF
Method in brief: (§1)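 Jurkat cells were grown in RPMI with 10% FBS (about 15×10^6 cells) and treated 2 h with 150 μM BioQ in 3% aqueous DMSO. They were heat-shocked at 43 °C for 30 min, recovered 1 h at 37 °C, and UV-irradiated (320–400 nm, peak 365 nm, 30 min, 4 °C) before or after sonication lysis. Streptavidin-agarose capture ran 1 h. Beads were washed ≥3× with lysis buffer or 2% SDS Tris pH 7.4, boiled, run on 12% SDS-PAGE and silver-stained.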

[2] = biological target: Heat shock protein HSP 90-alpha (Homo sapiens) (UniProt P07900); experiment: Binding affinity to HSP90AA1 in human Jurkat cells at 150 uM followed by UV irradiation for 30 mins with Wood's glass filtered medium pressure mercury arc light prior to cell lysis measured after denaturing wash by SDS-PAGE based pull down assay; method in brief: as §1
[3] = biological target: Casein kinase II subunit alpha (Homo sapiens) (UniProt P68400); experiment: Binding affinity to CK2alpha at 150 uM followed by UV irradiation for 30 mins with Wood's glass filtered medium pressure mercury arc light by SDS-PAGE based pull down assay
Casein kinase II subunit alpha (Homo sapiens), sequence (P68400 whole entry, looked up): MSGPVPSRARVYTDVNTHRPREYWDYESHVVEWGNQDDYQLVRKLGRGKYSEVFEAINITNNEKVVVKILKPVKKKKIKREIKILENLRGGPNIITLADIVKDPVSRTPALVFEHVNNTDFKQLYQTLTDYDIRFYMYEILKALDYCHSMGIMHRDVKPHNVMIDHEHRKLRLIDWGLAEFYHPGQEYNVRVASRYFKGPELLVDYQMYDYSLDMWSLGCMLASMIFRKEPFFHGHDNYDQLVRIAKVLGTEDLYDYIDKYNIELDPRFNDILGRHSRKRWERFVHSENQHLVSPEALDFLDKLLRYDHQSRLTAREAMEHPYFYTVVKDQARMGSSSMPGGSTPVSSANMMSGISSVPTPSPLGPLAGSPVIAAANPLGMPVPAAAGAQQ
Method in brief: (§2)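 CK2 (17.5–70 nM) was mixed with 150 μM BioQ in 400 μL 10 mM PBS pH 7.2 with protease inhibitors, with or without 10 mM MgCl2 and 2 μM ATP. Samples were irradiated 30 min on ice (320–400 nm, peak 365 nm) or left unirradiated. Capture was on streptavidin agarose for 1 h, with washes in lysis buffer or 2% SDS Tris buffer, then boiling, SDS-PAGE and silver staining.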

[4] = biological target: Actin, cytoplasmic 1 (Homo sapiens) (UniProt P60709); experiment: Binding affinity to ACTB in human Jurkat cells at 150 uM followed by UV irradiation for 30 mins with Wood's glass filtered medium pressure mercury arc light after cell lysis measured after denaturing wash by SDS-PAGE based pull down assay; method in brief: as §1
[5] = biological target: Actin, cytoplasmic 1 (Homo sapiens) (UniProt P60709); experiment: Binding affinity to ACTB in human Jurkat cells at 150 uM followed by UV irradiation for 30 mins with Wood's glass filtered medium pressure mercury arc light prior to cell lysis measured after denaturing wash by LC-MS/MS based pull down assay
Method in brief: (§3)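 Silver-stained bands from cells irradiated before lysis were excised, destained, reduced with 10 mM DTT, alkylated with 50 mM iodoacetamide and digested with trypsin overnight. Peptides were extracted in 1% TFA/50% acetonitrile. Nano-C18 LC used a 2–50% acetonitrile gradient with 0.1% formic acid over 50 min at 260 nL/min, followed by MS/MS identification.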

[6] = biological target: Calcium/calmodulin-dependent protein kinase type II subunit beta (Homo sapiens, UniProt Q13554); experiment: Inhibition of CAMK2 using autocamtide-2 as substrate after 30 mins by PKLight assay
Calcium/calmodulin-dependent protein kinase type II subunit beta, sequence (Q13554 whole entry): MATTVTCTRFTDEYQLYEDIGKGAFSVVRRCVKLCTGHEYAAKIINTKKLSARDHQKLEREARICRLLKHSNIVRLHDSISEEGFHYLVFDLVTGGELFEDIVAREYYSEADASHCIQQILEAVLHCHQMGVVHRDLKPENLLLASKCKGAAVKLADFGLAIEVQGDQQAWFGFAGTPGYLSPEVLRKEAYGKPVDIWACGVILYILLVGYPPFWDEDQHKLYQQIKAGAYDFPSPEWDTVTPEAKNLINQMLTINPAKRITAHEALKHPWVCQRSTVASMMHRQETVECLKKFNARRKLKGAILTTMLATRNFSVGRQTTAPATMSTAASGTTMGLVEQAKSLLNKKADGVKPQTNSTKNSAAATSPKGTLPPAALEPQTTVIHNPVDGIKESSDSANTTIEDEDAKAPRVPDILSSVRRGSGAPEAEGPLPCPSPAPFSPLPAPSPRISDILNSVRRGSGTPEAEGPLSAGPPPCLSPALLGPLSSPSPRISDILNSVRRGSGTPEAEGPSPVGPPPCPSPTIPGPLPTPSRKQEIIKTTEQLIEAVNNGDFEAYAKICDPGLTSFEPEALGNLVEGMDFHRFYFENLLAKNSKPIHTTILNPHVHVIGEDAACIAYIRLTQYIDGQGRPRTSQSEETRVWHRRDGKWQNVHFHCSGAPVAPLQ

Homo sapiens = species on record: Homo sapiens; experiment: Binding affinity to CK2 at 150 uM after 30 mins by silver staining based pull down assay; method in brief: as §2
[7] = biological target: Eukaryotic translation initiation factor 3 subunit F (Homo sapiens) (UniProt O00303); experiment: Binding affinity to EIF3F in human Jurkat cells at 150 uM followed by UV irradiation for 30 mins with Wood's glass filtered medium pressure mercury arc light prior to cell lysis measured after denaturing wash by LC-MS/MS based pull down assay; method in brief: as §3
Eukaryotic translation initiation factor 3 subunit F (Homo sapiens), sequence (O00303 whole entry): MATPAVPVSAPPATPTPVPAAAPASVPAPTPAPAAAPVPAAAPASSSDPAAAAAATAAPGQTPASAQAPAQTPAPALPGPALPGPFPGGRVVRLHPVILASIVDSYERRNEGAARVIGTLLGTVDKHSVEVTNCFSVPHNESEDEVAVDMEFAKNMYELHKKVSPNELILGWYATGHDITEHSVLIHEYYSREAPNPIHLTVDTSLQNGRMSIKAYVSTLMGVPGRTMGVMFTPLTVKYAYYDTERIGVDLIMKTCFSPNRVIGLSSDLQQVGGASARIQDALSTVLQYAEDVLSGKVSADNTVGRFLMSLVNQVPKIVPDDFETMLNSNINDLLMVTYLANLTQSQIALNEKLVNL

Activity [1]: Active
Activity [2]: Active
Activity [3]: Active
Activity [4]: Active
Activity [5]: Active
IC50 [6]: 25.9 µM
Activity (Homo sapiens): inactive
Activity [7]: Active
Compound: O=C(CCCC[C@@H]1SC[C@@H]2NC(=O)N[C@@H]21)NCCOCCOCCNC(=O)COc1cc(O)c2c(=O)c(O)c(-c3ccc(O)c(O)c3)oc2c1
